In data set [1] the test system is HeLa cells. Put plainly: Mitochondrial membrane potential with JC-1 probe, live-cell confocal microscopy. It is filed as cell-based, human. The conditions noted are these: 2 μM JC-1 probe, excitation 488 nm, NP5 after 30 min incubation. The gist of the method: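 Live HeLa cells were exposed to the test peptide materials for set times, then stained with 2 μM JC-1 followed by Hoechst 33342 before imaging. Confocal microscopy, both channels excited at 488 nm: monomer green at 510–550 nm, J-aggregate red at 585–649 nm; nuclei at ex 405/em 420–480 nm. Green and red fluorescence were compared. CCCP was run alongside.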

The subject of data set [2] is HeLa cells. The class given is cell-based, human.
The nature of data set [3]: Hydrodynamic diameter by dynamic light scattering. The class given is physicochemical. The note with it: DLS; nanoparticles via photo-PISA at solids content of 15 wt.%.

As for “poly[(KLAAm10-co-DMA10)-b-(DAAm280-co-DMA120)] [NP5]”, in data set [1], the “red fluorescence of JC-1 J-aggregates (mitochondrial membrane potential)” value is recorded as “almost no red emission”. Turning to “poly[(KLAAm10-co-DMA30)-b-(DAAm280-co-DMA120)] [NP3]”, the “cytotoxicity in HeLa cells” value in data set [2] is listed as “dose-dependent cytotoxicity”. The “Dh (hydrodynamic diameter)” value in data set [3] was found to be 105 nm.

The values above are taken from paper PMC7722202 (Angewandte Chemie (International ed. in English), 2020).
